Source: ChEMBL document CHEMBL5058577, “EUbOPEN Chemogenomics Library 2 (Multiplex)” (2022)

Tested on: Fibroblast
Test: Multiplex assay against human fibroblast
Format: toxicity, cell-based
In short: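 Values for tubulin, mitochondrial-mass and membrane-permeability phenotypes are per cents of cells with healthy nuclei. These cells were identified by CellPathfinder machine-learning gating of live cells that had been stained at seeding with Hoechst33342, BioTracker Green Microtubule Cytoskeleton Dye, MitoTracker Red and Annexin V Alexa Fluor 680 and imaged on a CQ1 microscope at 37°C and 5% CO2 after compound addition. The gating first set Hoechst high-intensity objects apart from normal cells, then split normal cells into healthy, pyknosed or fragmented nuclei, and pyknosed cells into mitotic or apoptotic.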

[1] = 12 h, 1 µM, compound concentration 1 uM, replicate 1
[2] = 12 h, 1 µM, compound concentration 1 uM, replicate 2
[3] = 12 h, 10 µM, compound concentration 10 uM, replicate 1
[4] = 12 h, 10 µM, compound concentration 10 uM, replicate 2
[5] = 24 h, 1 µM, compound concentration 1 uM, replicate 1
[6] = 24 h, 1 µM, compound concentration 1 uM, replicate 2
[7] = 24 h, 10 µM, compound concentration 10 uM, replicate 1
[8] = 24 h, 10 µM, compound concentration 10 uM, replicate 2
[9] = 48 h, 1 µM, compound concentration 1 uM, replicate 1
[10] = 48 h, 1 µM, compound concentration 1 uM, replicate 2
[11] = 48 h, 10 µM, compound concentration 10 uM, replicate 1
[12] = 48 h, 10 µM, compound concentration 10 uM, replicate 2

For `CCCN1CCC[C@@H]2Cc3n[nH]cc3C[C@H]21.Cl` [QUINPIROLE HYDROCHLORIDE], the “Population Apoptotic (%)” value [1] was 45%, the “Population Fragmented Nuclei (%)” value [1] was 14% and the “Population Healthy Nuclei (%)” value [1] was 65%. For the same molecule, the “Population Hoechst High Intensity Objects (%)” value [1] was 2%, the “Population Membrane Permeable-Phenotype (%)” value [1] was 0% and the “Population Mitochondria Different-Phenotype (%)” value [1] was 3%. The “Population Mitotic Cells (%)” value [1] was 54%, the “Population Normal (%)” value [1] was 97% and the “Population Pyknosed Nuclei (%)” value [1] was 20%. For the same molecule, the “Population Tubulin-Different-Phenotype (%)” value [1] was 17%, the “Total Cell Count” value [1] was 156 and the “Population Apoptotic (%)” value [2] was 52%. For the same molecule, the “Population Fragmented Nuclei (%)” value [2] was 22%, the “Population Healthy Nuclei (%)” value [2] was 60% and the “Population Hoechst High Intensity Objects (%)” value [2] was 6%. For the same molecule, the “Population Membrane Permeable-Phenotype (%)” value [2] was 7%, the “Population Mitochondria Different-Phenotype (%)” value [2] was 6% and the “Population Mitotic Cells (%)” value [2] was 47%. The “Population Normal (%)” value [2] was 93%, the “Population Pyknosed Nuclei (%)” value [2] was 17% and the “Population Tubulin-Different-Phenotype (%)” value [2] was 50%. The “Total Cell Count” value [2] was 139, the “Population Apoptotic (%)” value [3] was 58% and the “Population Fragmented Nuclei (%)” value [3] was 16%. The “Population Healthy Nuclei (%)” value [3] was 68%, the “Population Hoechst High Intensity Objects (%)” value [3] was 4% and the “Population Membrane Permeable-Phenotype (%)” value [3] was 1%. For the same molecule, the “Population Mitochondria Different-Phenotype (%)” value [3] was 6%, the “Population Mitotic Cells (%)” value [3] was 41% and the “Population Normal (%)” value [3] was 95%. The “Population Pyknosed Nuclei (%)” value [3] was 15%, the “Population Tubulin-Different-Phenotype (%)” value [3] was 33% and the “Total Cell Count” value [3] was 115. For the same molecule, the “Population Apoptotic (%)” value [4] was 45%, the “Population Fragmented Nuclei (%)” value [4] was 23% and the “Population Healthy Nuclei (%)” value [4] was 59%. For the same molecule, the “Population Hoechst High Intensity Objects (%)” value [4] was 2%, the “Population Membrane Permeable-Phenotype (%)” value [4] was 10% and the “Population Mitotic Cells (%)” value [4] was 54%. The “Population Normal (%)” value [4] was 97%, the “Population Pyknosed Nuclei (%)” value [4] was 17% and the “Population Tubulin-Different-Phenotype (%)” value [4] was 55%. For the same molecule, the “Total Cell Count” value [4] was 184, the “Population Apoptotic (%)” value [5] was 52% and the “Population Fragmented Nuclei (%)” value [5] was 21%. For the same molecule, the “Population Healthy Nuclei (%)” value [5] was 64%, the “Population Hoechst High Intensity Objects (%)” value [5] was 1% and the “Population Membrane Permeable-Phenotype (%)” value [5] was 0%. The “Population Mitochondria Different-Phenotype (%)” value [5] was 2%, the “Population Mitotic Cells (%)” value [5] was 47% and the “Population Normal (%)” value [5] was 98%. For the same molecule, the “Population Pyknosed Nuclei (%)” value [5] was 13%, the “Population Tubulin-Different-Phenotype (%)” value [5] was 13% and the “Total Cell Count” value [5] was 172. For the same molecule, the “Population Apoptotic (%)” value [6] was 34%, the “Population Fragmented Nuclei (%)” value [6] was 28% and the “Population Healthy Nuclei (%)” value [6] was 53%. For the same molecule, the “Population Hoechst High Intensity Objects (%)” value [6] was 2%, the “Population Membrane Permeable-Phenotype (%)” value [6] was 1% and the “Population Mitochondria Different-Phenotype (%)” value [6] was 7%. For the same molecule, the “Population Mitotic Cells (%)” value [6] was 65%, the “Population Pyknosed Nuclei (%)” value [6] was 17% and the “Population Tubulin-Different-Phenotype (%)” value [6] was 41%. For the same molecule, the “Total Cell Count” value [6] was 150, the “Population Apoptotic (%)” value [7] was 75% and the “Population Fragmented Nuclei (%)” value [7] was 22%. For the same molecule, the “Population Healthy Nuclei (%)” value [7] was 67%, the “Population Hoechst High Intensity Objects (%)” value [7] was 2% and the “Population Membrane Permeable-Phenotype (%)” value [7] was 0%. The “Population Mitochondria Different-Phenotype (%)” value [7] was 7%, the “Population Mitotic Cells (%)” value [7] was 25% and the “Population Normal (%)” value [7] was 97%. For the same molecule, the “Population Pyknosed Nuclei (%)” value [7] was 10%, the “Population Tubulin-Different-Phenotype (%)” value [7] was 32% and the “Total Cell Count” value [7] was 119. The “Population Apoptotic (%)” value [8] was 55%, the “Population Fragmented Nuclei (%)” value [8] was 38% and the “Population Healthy Nuclei (%)” value [8] was 51%. The “Population Hoechst High Intensity Objects (%)” value [8] was 1%, the “Population Membrane Permeable-Phenotype (%)” value [8] was 7% and the “Population Mitochondria Different-Phenotype (%)” value [8] was 3%. The “Population Mitotic Cells (%)” value [8] was 45%, the “Population Normal (%)” value [8] was 98% and the “Population Pyknosed Nuclei (%)” value [8] was 9%. For the same molecule, the “Population Tubulin-Different-Phenotype (%)” value [8] was 39%, the “Total Cell Count” value [8] was 209 and the “Population Apoptotic (%)” value [9] was 68%. The “Population Fragmented Nuclei (%)” value [9] was 23%, the “Population Healthy Nuclei (%)” value [9] was 62% and the “Population Hoechst High Intensity Objects (%)” value [9] was 3%. The “Population Membrane Permeable-Phenotype (%)” value [9] was 0%, the “Population Mitochondria Different-Phenotype (%)” value [9] was 3% and the “Population Mitotic Cells (%)” value [9] was 32%. The “Population Normal (%)” value [9] was 96%, the “Population Pyknosed Nuclei (%)” value [9] was 14% and the “Population Tubulin-Different-Phenotype (%)” value [9] was 21%. For the same molecule, the “Total Cell Count” value [9] was 175, the “Population Apoptotic (%)” value [10] was 38% and the “Population Fragmented Nuclei (%)” value [10] was 37%. The “Population Healthy Nuclei (%)” value [10] was 53%, the “Population Hoechst High Intensity Objects (%)” value [10] was 1% and the “Population Membrane Permeable-Phenotype (%)” value [10] was 8%. For the same molecule, the “Population Mitochondria Different-Phenotype (%)” value [10] was 4%, the “Population Mitotic Cells (%)” value [10] was 61% and the “Population Normal (%)” value [10] was 98%. The “Population Pyknosed Nuclei (%)” value [10] was 8%, the “Population Tubulin-Different-Phenotype (%)” value [10] was 42% and the “Total Cell Count” value [10] was 157. For the same molecule, the “Population Apoptotic (%)” value [11] was 53%, the “Population Fragmented Nuclei (%)” value [11] was 23% and the “Population Healthy Nuclei (%)” value [11] was 65%. For the same molecule, the “Population Hoechst High Intensity Objects (%)” value [11] was 1%, the “Population Membrane Permeable-Phenotype (%)” value [11] was 2% and the “Population Mitochondria Different-Phenotype (%)” value [11] was 6%. The “Population Mitotic Cells (%)” value [11] was 46%, the “Population Normal (%)” value [11] was 98% and the “Population Pyknosed Nuclei (%)” value [11] was 11%. For the same molecule, the “Population Tubulin-Different-Phenotype (%)” value [11] was 31%, the “Total Cell Count” value [11] was 119 and the “Population Apoptotic (%)” value [12] was 46%. For the same molecule, the “Population Fragmented Nuclei (%)” value [12] was 43%, the “Population Healthy Nuclei (%)” value [12] was 48% and the “Population Hoechst High Intensity Objects (%)” value [12] was 3%. For the same molecule, the “Population Mitochondria Different-Phenotype (%)” value [12] was 4%, the “Population Mitotic Cells (%)” value [12] was 53% and the “Population Normal (%)” value [12] was 96%. The “Population Pyknosed Nuclei (%)” value [12] was 8%, the “Population Tubulin-Different-Phenotype (%)” value [12] was 48% and the “Total Cell Count” value [12] was 192.
